Data as given in ChEMBL document CHEMBL5108036, “A concise SAR-analysis of antimicrobial cationic amphipathic barbiturates for an improved activity-toxicity profile” (Eur J Med Chem, 2022).

Key:
Staphylococcus aureus = assay: Antibacterial activity against Staphylococcus aureus ATCC 9144 incubated for 48 hrs and measured by broth microdilution assay; format: functional
Method in brief: (§1)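 MICs in µg/mL were measured against the reference strains S. aureus ATCC 9144, B. subtilis 168, E. coli ATCC 25922 and P. aeruginosa ATCC 27853. Compounds were tested as di-TFA salts.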

Bacillus subtilis = assay: Antibacterial activity against Bacillus subtilis 168 incubated for 48 hrs and measured by broth microdilution assay; format: functional; method in brief: as §1
Escherichia coli = assay: Antibacterial activity against Escherichia coli ATCC 25922 incubated for 48 hrs and measured by broth microdilution assay; format: functional; method in brief: as §1
Pseudomonas aeruginosa = assay: Antibacterial activity against Pseudomonas aeruginosa ATCC 27853 incubated for 48 hrs and measured by broth microdilution assay; format: functional; method in brief: as §1
[1] = Hemolytic activity in human RBC measured after 1 hr by microplate reader method; format: toxicity, cell-based, Erythrocyte; conditions: human, human red blood cells (erythrocytes)
Method in brief: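 Human red blood cell lysis was used as the cytotoxicity read-out, expressed as EC50 in µg/mL. The highest concentration tested was 500 µM. Compounds were tested as di-TFA salts.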

SMILES | MIC (Staphylococcus aureus) | MIC (Bacillus subtilis) | MIC (Escherichia coli) | MIC (Pseudomonas aeruginosa) | EC50 at 1 h [1]
N=C(N)NCCCN1C(=O)N(CCCNC(=N)N)C(=O)C(Cc2ccc(Br)c3ccccc23)(Cc2ccc(Br)c3ccccc23)C1=O.O=C(O)C(F)(F)F.O=C(O)C(F)(F)F | 2 µg/mL | 2 µg/mL | 4 µg/mL | 8 µg/mL | 61 µg/mL
CNCCCCN1C(=O)N(CCCCNC)C(=O)C(Cc2cc(Br)cc(Br)c2)(Cc2cc(Br)cc(Br)c2)C1=O.O=C(O)C(F)(F)F.O=C(O)C(F)(F)F | 8 µg/mL | 4 µg/mL | 8 µg/mL | 16 µg/mL | 73 µg/mL
O=C(O)c1cn(C2CC2)c2cc(N3CCNCC3)c(F)cc2c1=O [CIPROFLOXACIN] |  | < 0.03 µg/mL | < 0.03 µg/mL |  | 
NCCCCN1C(=O)N(CCCCN)C(=O)C(Cc2cc(Br)cc(Br)c2)(Cc2ccc3ccccc3n2)C1=O.O=C(O)C(F)(F)F.O=C(O)C(F)(F)F | 32 µg/mL | 8 µg/mL | 128 µg/mL | 256 µg/mL | > 444 µg/mL
CCCCCCC1(CCCCCC)C(=O)N(CCCCN)C(=O)N(CCCCN)C1=O.O=C(O)C(F)(F)F.O=C(O)C(F)(F)F | 16 µg/mL | 8 µg/mL | 32 µg/mL | 64 µg/mL | > 333 µg/mL
N=C(N)NCCCCCCN1C(=O)N(CCCCCCNC(=N)N)C(=O)C(Cc2cc(Br)cc(Br)c2)(Cc2cc(Br)cc(Br)c2)C1=O.O=C(O)C(F)(F)F.O=C(O)C(F)(F)F | 4 µg/mL | 4 µg/mL | 4 µg/mL | 32 µg/mL | 57 µg/mL
CCCCCCC1(CCCCCC)C(=O)N(CCCCNC(=N)N)C(=O)N(CCCCNC(=N)N)C1=O.O=C(O)C(F)(F)F.O=C(O)C(F)(F)F | 2 µg/mL | 2 µg/mL | 4 µg/mL | 16 µg/mL | 143 µg/mL
N=C(N)NCCCN1C(=O)N(CCCNC(=N)N)C(=O)C(Cc2ccc(C(F)(F)F)cc2)(Cc2cc(Br)cc(Br)c2)C1=O.O=C(O)C(F)(F)F.O=C(O)C(F)(F)F (configuration not stated) | 4 µg/mL | 4 µg/mL | 16 µg/mL | 64 µg/mL | > 480 µg/mL
NCCCCN1C(=O)N(CCCCN)C(=O)C(Cc2cc(Br)cc(Br)c2)(Cc2ccc(Br)c3ccccc23)C1=O.O=C(O)C(F)(F)F.O=C(O)C(F)(F)F | 4 µg/mL | 4 µg/mL | 4 µg/mL | 8 µg/mL | 47 µg/mL
NCCCCN1C(=O)N(CCCCN)C(=O)C(Cc2ccc(Br)c3ccccc23)(Cc2ccc(Br)c3ccccc23)C1=O.O=C(O)C(F)(F)F.O=C(O)C(F)(F)F | 2 µg/mL | 2 µg/mL | 4 µg/mL | 4 µg/mL | 27 µg/mL
NCCCN1C(=O)N(CCCN)C(=O)C(Cc2ccc(C(F)(F)F)cc2)(Cc2ccc(C(F)(F)F)cc2)C1=O.O=C(O)C(F)(F)F.O=C(O)C(F)(F)F | 64 µg/mL | 16 µg/mL | 64 µg/mL | 128 µg/mL | > 393 µg/mL
N=C(N)NCCCCN1C(=O)N(CCCCNC(=N)N)C(=O)C(Cc2ccc(Br)c3ccccc23)(Cc2ccc(Br)c3ccccc23)C1=O.O=C(O)C(F)(F)F.O=C(O)C(F)(F)F | 4 µg/mL | 4 µg/mL | 4 µg/mL | 8 µg/mL | 36 µg/mL
N=C(N)N[C@H]1CC[C@@H](N2C(=O)N([C@H]3CC[C@@H](NC(=N)N)CC3)C(=O)C(Cc3cc(Br)cc(Br)c3)(Cc3cc(Br)cc(Br)c3)C2=O)CC1.O=C(O)C(F)(F)F.O=C(O)C(F)(F)F | 2 µg/mL | 1 µg/mL | 4 µg/mL | 4 µg/mL | 30 µg/mL
NCCCN1C(=O)N(CCCN)C(=O)C(Cc2ccc3cc(Br)ccc3n2)(Cc2ccc3cc(Br)ccc3n2)C1=O.O=C(O)C(F)(F)F.O=C(O)C(F)(F)F | 32 µg/mL | 8 µg/mL | 64 µg/mL | 256 µg/mL | > 455 µg/mL
CC(C)(C)c1ccc(CC2(Cc3cc(Br)cc(Br)c3)C(=O)N(CCCCN)C(=O)N(CCCCN)C2=O)cc1.O=C(O)C(F)(F)F.O=C(O)C(F)(F)F | 4 µg/mL | 4 µg/mL | 8 µg/mL | 8 µg/mL | 82 µg/mL
NCCCCCCN1C(=O)N(CCCCCCN)C(=O)C(Cc2cc(Br)cc(Br)c2)(Cc2cc(Br)cc(Br)c2)C1=O.O=C(O)C(F)(F)F.O=C(O)C(F)(F)F | 4 µg/mL | 4 µg/mL | 4 µg/mL | 16 µg/mL | 30 µg/mL
NCCCCCN1C(=O)N(CCCCCN)C(=O)C(Cc2cc(Br)cc(Br)c2)(Cc2cc(Br)cc(Br)c2)C1=O.O=C(O)C(F)(F)F.O=C(O)C(F)(F)F | 4 µg/mL | 4 µg/mL | 8 µg/mL | 8 µg/mL | 24 µg/mL
NCCCCN1C(=O)N(CCCCN)C(=O)C(Cc2ccc3cc(Br)ccc3n2)(Cc2ccc3cc(Br)ccc3n2)C1=O.O=C(O)C(F)(F)F.O=C(O)C(F)(F)F | 16 µg/mL | 4 µg/mL | 256 µg/mL | 256 µg/mL | > 469 µg/mL

SMILES | MIC (Staphylococcus aureus) | MIC (Bacillus subtilis) | MIC (Escherichia coli) | MIC (Pseudomonas aeruginosa) | EC50 at 1 h [1]
NCCCCN1C(=O)N(CCCCN)C(=O)C(Cc2c(Br)cc(Br)cc2Br)(Cc2c(Br)cc(Br)cc2Br)C1=O.O=C(O)C(F)(F)F.O=C(O)C(F)(F)F | 2 µg/mL | 2 µg/mL | 4 µg/mL | 4 µg/mL | 30 µg/mL
CCCCCCC1(Cc2cc(Br)cc(Br)c2)C(=O)N(CCCCNC(=N)N)C(=O)N(CCCCNC(=N)N)C1=O.O=C(O)C(F)(F)F.O=C(O)C(F)(F)F (configuration not stated) | 2 µg/mL | 4 µg/mL | 4 µg/mL | 8 µg/mL | 58 µg/mL
N=C(N)NCCCCN1C(=O)N(CCCCNC(=N)N)C(=O)C(Cc2ccc3ccccc3n2)(Cc2ccc3ccccc3n2)C1=O.O=C(O)C(F)(F)F.O=C(O)C(F)(F)F | 8 µg/mL | 16 µg/mL | 128 µg/mL | > 256 µg/mL | > 432 µg/mL
CC(C)(C)c1ccc(CC2(Cc3cc(Br)cc(Br)c3)C(=O)N(CCCCNC(=N)N)C(=O)N(CCCCNC(=N)N)C2=O)cc1.O=C(O)C(F)(F)F.O=C(O)C(F)(F)F (configuration not stated) | 2 µg/mL | 2 µg/mL | 2 µg/mL | 4 µg/mL | 39 µg/mL
NCCCCN1C(=O)N(CCCCN)C(=O)C(Cc2ccc3ccccc3n2)(Cc2ccc3ccccc3n2)C1=O.O=C(O)C(F)(F)F.O=C(O)C(F)(F)F | 256 µg/mL | 64 µg/mL | > 256 µg/mL | > 256 µg/mL | > 390 µg/mL
CCCCCCC1(Cc2cc(Br)cc(Br)c2)C(=O)N(CCCCN)C(=O)N(CCCCN)C1=O.O=C(O)C(F)(F)F.O=C(O)C(F)(F)F | 4 µg/mL | 4 µg/mL | 16 µg/mL | 16 µg/mL | 144 µg/mL
N=C(N)NCCCCN1C(=O)N(CCCCNC(=N)N)C(=O)C(Cc2c(Br)cc(Br)cc2Br)(Cc2c(Br)cc(Br)cc2Br)C1=O.O=C(O)C(F)(F)F.O=C(O)C(F)(F)F | 2 µg/mL | 1 µg/mL | 4 µg/mL | 4 µg/mL | 30 µg/mL
NCCCCN1C(=O)N(CCCCN)C(=O)C(Cc2cc(Br)cc(Br)c2)(C2CCCC2)C1=O.O=C(O)C(F)(F)F.O=C(O)C(F)(F)F | 16 µg/mL | 8 µg/mL | 64 µg/mL | 64 µg/mL | > 407 µg/mL
N=C(N)NCCN1C(=O)N(CCNC(=N)N)C(=O)C(Cc2cc(Br)cc(Br)c2)(Cc2cc(Br)cc(Br)c2)C1=O.O=C(O)C(F)(F)F.O=C(O)C(F)(F)F | 2 µg/mL | 2 µg/mL | 4 µg/mL | 16 µg/mL | 164 µg/mL
NCCCN1C(=O)N(CCCN)C(=O)C(Cc2ccc(C(F)(F)F)cc2)(Cc2cc(Br)cc(Br)c2)C1=O.O=C(O)C(F)(F)F.O=C(O)C(F)(F)F | 32 µg/mL | 8 µg/mL | 16 µg/mL | 32 µg/mL | > 438 µg/mL
N[C@H]1C[C@H](N2C(=O)N([C@H]3C[C@H](N)C3)C(=O)C(Cc3cc(Br)cc(Br)c3)(Cc3cc(Br)cc(Br)c3)C2=O)C1.O=C(O)C(F)(F)F.O=C(O)C(F)(F)F | 4 µg/mL | 4 µg/mL | 4 µg/mL | 8 µg/mL | 93 µg/mL
NCCN1C(=O)N(CCN)C(=O)C(Cc2cc(Br)cc(Br)c2)(Cc2cc(Br)cc(Br)c2)C1=O.O=C(O)C(F)(F)F.O=C(O)C(F)(F)F | 4 µg/mL | 4 µg/mL | 4 µg/mL | 8 µg/mL | 39 µg/mL
NCCCCN1C(=O)N(CCCCN)C(=O)C(Cc2ccc(C(F)(F)F)cc2)(Cc2cc(Br)cc(Br)c2)C1=O.O=C(O)C(F)(F)F.O=C(O)C(F)(F)F | 16 µg/mL | 8 µg/mL | 32 µg/mL | 64 µg/mL | 342 µg/mL
CN(C)CCCCN1C(=O)N(CCCCN(C)C)C(=O)C(Cc2cc(Br)cc(Br)c2)(Cc2cc(Br)cc(Br)c2)C1=O.O=C(O)C(F)(F)F.O=C(O)C(F)(F)F | 8 µg/mL | 4 µg/mL | 8 µg/mL | 64 µg/mL | 157 µg/mL
NCCCCN1C(=O)N(CCCCN)C(=O)C(Cc2cc(Br)cc(Br)c2)(Cc2cc(C(F)(F)F)cc(C(F)(F)F)c2)C1=O.O=C(O)C(F)(F)F.O=C(O)C(F)(F)F | 8 µg/mL | 2 µg/mL | 8 µg/mL | 8 µg/mL | 93 µg/mL
N=C(N)NCCCCCN1C(=O)N(CCCCCNC(=N)N)C(=O)C(Cc2cc(Br)cc(Br)c2)(Cc2cc(Br)cc(Br)c2)C1=O.O=C(O)C(F)(F)F.O=C(O)C(F)(F)F | 4 µg/mL | 4 µg/mL | 4 µg/mL | 8 µg/mL | 29 µg/mL
N=C(N)N[C@H]1C[C@H](N2C(=O)N([C@H]3C[C@H](NC(=N)N)C3)C(=O)C(Cc3cc(Br)cc(Br)c3)(Cc3cc(Br)cc(Br)c3)C2=O)C1.O=C(O)C(F)(F)F.O=C(O)C(F)(F)F | 2 µg/mL | 4 µg/mL | 4 µg/mL | 8 µg/mL | 62 µg/mL
